# Results published in ChEMBL document CHEMBL2176900, “Design and synthesis of a novel series of bicyclic heterocycles as potent γ-secretase modulators” (J Med Chem, 2012).
# Columns and labels:
# Mus musculus = assay: Antialzheimer activity in CD1 mouse assessed as amyloid beta 38 level in brain at 10 mg/kg, po at 4 hrs by ELISA relative to control; format: functional
# How it was run: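 Male CD1 SPF mice, fasted overnight, got a single oral dose of 10 or 30 mg/kg. At each time point the right brain hemisphere was homogenized in 0.4% DEA/50 mM NaCl with protease inhibitors and spun at 221300g for 50 min. The supernatant was neutralized with Tris-HCl pH 6.8. Aβ38 or Aβ42 was read by sandwich ELISA with a fluorogenic peroxidase substrate (ex 320/em 420 nm). Results are mean % change versus T = 0 h, n = 4.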
# Rattus norvegicus [1] = assay: Antialzheimer activity in Sprague-Dawley rat assessed as amyloid beta 37 level in CSF at 10 mg/kg, po at 7 hrs by ELISA relative to control; format: functional
# How it was run: (§1)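 Male Sprague-Dawley rats (180-220 g), fasted overnight, were given 10 mg/kg by gastric intubation as a 5 mg/mL suspension in 0.5% methocellulose. At 2, 4, 7 and 25 h, 50 μL CSF was taken from the cisterna magna under isoflurane, then brain was collected. Aβ37/38/40/42 were measured by MesoScale Discovery sandwich immunoassays. Results are mean % change versus T = 0 h, n = 5.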
# [2] = Plasma concentration in Sprague-Dawley rat at 10 mg/kg, po at 7 hrs by LC-MS/MS analysis; format: ADME, organism-based; parameters: dose 10 mg/kg, route oral
# How it was run: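 Overnight-fasted male Sprague-Dawley rats (180–220 g) were given 10 mg/kg by gastric intubation of a 5 mg/mL suspension in 0.5% methocellulose. Blood was collected after decapitation at 2, 4, 7 and 25 h under isoflurane anaesthesia. Plasma compound was measured as in the mouse assay, n = 5.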
# [3] = Drug uptake in CD1 mouse brain at 30 mg/kg, po at 4 hrs by LC-MS/MS analysis; format: ADME, organism-based; parameters: dose 30 mg/kg, route oral; settings: read-out: Drug uptake
# How it was run: (§2)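 Overnight-fasted male CD1 mice received one oral dose (10 or 30 mg/kg) in 20% Captisol. After sacrifice, the left brain hemisphere was stored at −18 °C. Compound level was quantified by a qualified LC-MS/MS method, alongside EDTA plasma spun at 1900g, 4 °C. n = 4 per time point.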
# Brain = assay: Drug uptake in CD1 mouse brain at 10 mg/kg, po at 24 hrs by LC-MS/MS analysis; format: ADME, organism-based; parameters: dose 10 mg/kg, route oral; settings: in vivo, BLD = below limit of detection; how it was run: as §2
# Cytochrome P450 1A2 = target: T1, Cytochrome P450 1A2 (Homo sapiens, UniProt P05177); assay: Inhibition of CYP1A2 in human liver microsomes using phenacetin as substrate; format: ADME, Microsome
# T1 sequence (P05177 whole entry): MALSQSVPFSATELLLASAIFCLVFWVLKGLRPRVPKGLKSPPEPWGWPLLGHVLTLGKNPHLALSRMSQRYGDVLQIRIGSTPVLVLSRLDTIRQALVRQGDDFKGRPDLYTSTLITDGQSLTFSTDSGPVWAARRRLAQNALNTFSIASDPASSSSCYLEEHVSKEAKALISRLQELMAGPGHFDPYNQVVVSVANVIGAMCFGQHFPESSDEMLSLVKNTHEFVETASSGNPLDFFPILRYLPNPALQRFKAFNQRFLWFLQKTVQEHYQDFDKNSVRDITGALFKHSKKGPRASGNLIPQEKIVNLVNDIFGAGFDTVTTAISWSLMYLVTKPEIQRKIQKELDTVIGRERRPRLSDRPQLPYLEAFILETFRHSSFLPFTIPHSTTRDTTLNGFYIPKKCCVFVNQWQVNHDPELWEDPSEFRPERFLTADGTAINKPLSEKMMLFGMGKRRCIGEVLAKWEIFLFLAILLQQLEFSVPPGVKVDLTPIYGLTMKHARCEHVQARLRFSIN
# Rattus norvegicus [4] = assay: Antialzheimer activity in Sprague-Dawley rat assessed as amyloid beta 40 level in brain at 10 mg/kg, po at 7 hrs by ELISA relative to control; format: functional; how it was run: as §1
# [5] = Plasma concentration in CD1 mouse at 30 mg/kg, po at 8 hrs by LC-MS/MS analysis; format: ADME, organism-based; parameters: dose 30 mg/kg, route oral
# How it was run: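 Mice received a single 10 or 30 mg/kg oral dose. Plasma was sampled at several time points up to 48 h, with EDTA plasma obtained by centrifugation at 1900g, 10 min, 4 °C. Compound was quantified by LC-MS/MS, n = 4.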
smiles,measurement,setting,value
COc1nc(Nc2cccc3c2nc(-c2ccc(F)cc2)n3C)ccc1-n1cnc(C)c1,Activity,Mus musculus,141%
same,Activity,Rattus norvegicus [1],929%
same,concentration at 7 h,[2],4 µM
same,concentration at 4 h,[3],21.9 µM
same,Drug uptake,Brain,BLD
same,IC50,Cytochrome P450 1A2,> 30 µM
same,Activity,Rattus norvegicus [4],66%
same,concentration at 8 h,[5],10.5 µM
